{"data": "Results collected from several papers", "RPS6KA2 C-terminal kinase domain": "Ribosomal protein S6 kinase alpha-2, C-terminal kinase domain (RPS6KA2, Homo sapiens, UniProt Q15349)", "RPS6KA2": "Ribosomal protein S6 kinase alpha-2 (RPS6KA2, Homo sapiens, UniProt Q15349)", "RPS6KA2 N-terminal kinase domain": "Ribosomal protein S6 kinase alpha-2, N-terminal kinase domain (RPS6KA2, Homo sapiens, UniProt Q15349)", "note": "Compare with care: the assays were run in different laboratories."}
{"Structure (SMILES)": "CO[C@@H](C)c1c(Nc2ccc([C@H](N(C)C(=O)C3CCS(=O)(=O)CC3)C(F)(F)F)cc2)cnc2cc(Cl)nn12", "target": "RPS6KA2 C-terminal kinase domain", "observed": "cell-free assay", "technique": "competition with immobilised ligand", "concentration": "1 µM", "endpoint": "remaining binding", "result": "79%"}
{"Structure (SMILES)": "COc1cc2ncnc(Nc3ccc(Oc4ccccc4)cc3C)c2cc1OC", "target": "RPS6KA2", "observed": "enzyme activity", "action": "inhibitor", "concentration": "1 µM", "endpoint": "inhibition", "result": "3%"}
{"Structure (SMILES)": "C[C@@H]1CN(c2cc(-c3n[nH]c4ccc(OC5(C)CC5)cc34)ncn2)C[C@H](C)O1", "target": "RPS6KA2 C-terminal kinase domain", "observed": "cell-free assay", "technique": "competition with immobilised ligand", "concentration": "0.1 µM", "endpoint": "remaining binding", "result": "100%"}
{"Structure (SMILES)": "Nc1ncnc2occ(-c3ccc(NC(=O)Nc4cc(C(F)(F)F)ccc4F)cc3)c12", "target": "RPS6KA2 N-terminal kinase domain", "observed": "cell-free assay", "action": "inhibitor", "concentration": "20 µM", "endpoint": "remaining signal", "result": "0.6%"}
{"Structure (SMILES)": "O=c1nc(-c2ccccn2)sc2ccccc12", "target": "RPS6KA2 N-terminal kinase domain", "observed": "binding", "technique": "competition with immobilised ligand", "concentration": "1 µM", "endpoint": "remaining binding", "result": "100%"}
{"Structure (SMILES)": "Cc1ccc(Nc2nccc(N(C)c3ccc4c(C)n(C)nc4c3)n2)cc1S(N)(=O)=O", "target": "RPS6KA2", "observed": "enzyme activity", "action": "inhibitor", "concentration": "10 µM", "endpoint": "inhibition", "result": "64%"}
{"Structure (SMILES)": "N[C@H]1CCN(c2nccc(-c3cnn4ncccc34)n2)C1", "target": "RPS6KA2 N-terminal kinase domain", "observed": "binding", "technique": "competition with immobilised ligand", "concentration": "1 µM", "endpoint": "remaining binding", "result": "85%"}
{"Structure (SMILES)": "NS(=O)(=O)c1cc(NC(=O)C2(c3ccccc3Cl)CC2)ccc1Oc1cccc(Cl)c1", "target": "RPS6KA2 C-terminal kinase domain", "observed": "cell-free assay", "technique": "competition with immobilised ligand", "concentration": "1 µM", "endpoint": "remaining binding", "result": "100%"}
{"Structure (SMILES)": "F[C@@H]1CCN(c2nccc(-c3cnn4ncccc34)n2)C1", "target": "RPS6KA2 N-terminal kinase domain", "observed": "binding", "technique": "competition with immobilised ligand", "concentration": "1 µM", "endpoint": "remaining binding", "result": "93%"}
{"Structure (SMILES)": "CNC(=O)c1ccc(Nc2ncc(C(F)(F)F)c(NCc3nccnc3N(C)S(C)(=O)=O)n2)cc1", "target": "RPS6KA2 C-terminal kinase domain", "observed": "cell-free assay", "technique": "competition with immobilised ligand", "concentration": "0.1 µM", "endpoint": "remaining binding", "result": "61%"}
{"Structure (SMILES)": "Cc1ccc(C(=O)Nc2ccc(CN3CCN(C)CC3)c(C(F)(F)F)c2)cc1C#Cc1cnc2cccnn12", "target": "RPS6KA2", "observed": "enzyme activity", "action": "inhibitor", "concentration": "23.5 nM", "endpoint": "activity vs control", "result": "98%"}
{"Structure (SMILES)": "CN(C)c1nccc(-c2cnn3ncccc23)n1", "target": "RPS6KA2 C-terminal kinase domain", "observed": "binding", "technique": "competition with immobilised ligand", "concentration": "1 µM", "endpoint": "remaining binding", "result": "100%"}
{"Structure (SMILES)": "CNCc1ccc(-c2cc(-c3nc(-c4ccc(S(=O)(=O)C(C)C)cc4)cnc3N)on2)cc1", "target": "RPS6KA2", "observed": "enzyme activity", "action": "inhibitor", "concentration": "0.4 µM", "endpoint": "inhibition", "result": "17%"}
{"Structure (SMILES)": "C[C@H]1CCN(c2nccc(-c3cnn4ncccc34)n2)C1", "target": "RPS6KA2 N-terminal kinase domain", "observed": "binding", "technique": "competition with immobilised ligand", "concentration": "1 µM", "endpoint": "remaining binding", "result": "96%"}
{"Structure (SMILES)": "Cc1cnc(NC2CCOCC2)nc1-n1cnc(C(=O)NC(CN)c2cc(F)cc(Cl)c2)c1 (centres unmarked)", "target": "RPS6KA2", "observed": "enzyme activity", "action": "inhibitor", "technique": "radiometric", "concentration": "1 µM", "endpoint": "remaining activity", "result": "12%"}
{"Structure (SMILES)": "CN(C)c1ncc(F)c(-c2cnn3ncccc23)n1", "target": "RPS6KA2 N-terminal kinase domain", "observed": "binding", "technique": "competition with immobilised ligand", "concentration": "1 µM", "endpoint": "remaining binding", "result": "100%"}
{"Structure (SMILES)": "CC(C)(C)c1nc(-c2cccc(NS(=O)(=O)c3c(F)cccc3F)c2F)c(-c2ccnc(N)n2)s1", "target": "RPS6KA2", "observed": "enzyme activity", "action": "inhibitor", "technique": "radiometric", "concentration": "1 µM", "endpoint": "remaining activity", "result": "81%"}
